ChEMBL document CHEMBL3763097, “Synthesis and biological evaluation of 5,10-dihydro-11H-dibenzo[b,e][1,4]diazepin-11-one structural derivatives as anti-cancer and apoptosis inducing agents” (Eur J Med Chem, 2016)
Active and inactive are the calls of the source. No cut-off for these calls is given here.

Legend:
A549 [1] = experiment: Induction of apoptosis in human A549 cells assessed as viable cells at 0.5 uM after 24 hrs by Annexin V-FITC/PI dual staining based flow cytometry (reference value: 85%); format: functional; details: A549, 24 h, read-out: Activity
MDA-MB-231 [2] = experiment: Induction of apoptosis in human MDA-MB-231 cells assessed as early apoptotic cells at 0.5 uM after 24 hrs by Annexin V-FITC/PI dual staining based flow cytometry (reference value: 0.3%); format: functional
MDA-MB-231 (human) = experiment: Induction of apoptosis in human MDA-MB-231 cells assessed as early apoptotic cells at 2 uM after 24 hrs by Annexin V-FITC/PI dual staining based flow cytometry (reference value: 5.3%)
A549 [3] = experiment: Induction of apoptosis in human A549 cells assessed as necrotic cells at 2 uM after 24 hrs by Annexin V-FITC/PI dual staining based flow cytometry (reference value: 5.2%); format: functional
A549 [4] = experiment: Induction of apoptosis in human A549 cells assessed as necrotic cells at 1 uM after 24 hrs by Annexin V-FITC/PI dual staining based flow cytometry (reference value: 5.2%); format: functional
A549 [5] = experiment: Cell cycle arrest in human A549 cells assessed as accumulation at S phase at 2 uM after 24 to 48 hrs by propidium iodide staining based flow cytometry (reference value: 18.3%); format: functional
How it was run: (§1)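 Cells were seeded at 1×10^6 per well and treated 24 h later with 0.5, 1 or 2 µM compound; DMSO-treated cells served as control. Methods give harvest at 48 h (floating plus trypsinised cells); the figure legend says 24 h. Cells were fixed in 70% ethanol for 30 min at 4 °C and stained with PI, Triton X-100 and RNase A for 15 min in the dark. 10000 events were counted by flow cytometry.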

A549 [6] = experiment: Cell cycle arrest in human A549 cells assessed as accumulation at G0/G1 phase at 2 uM after 24 to 48 hrs by propidium iodide staining based flow cytometry (reference value: 49.1%); format: functional; how it was run: as §1
A549 [7] = experiment: Induction of apoptosis in human A549 cells assessed as late apoptotic cells at 0.5 uM after 24 hrs by Annexin V-FITC/PI dual staining based flow cytometry (reference value: 4.5%); format: functional
A549 [8] = experiment: Induction of apoptosis in human A549 cells assessed as late apoptotic cells at 1 uM after 24 hrs by Annexin V-FITC/PI dual staining based flow cytometry (reference value: 4.5%); format: functional
A549 [9] = experiment: Cytotoxicity against human A549 cells assessed as inhibition of colony formation after 24 hrs by methylene blue staining-based assay; format: functional, cell-based
How it was run: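 Clonogenic assay. Cells were plated at 500 per well and allowed to adhere 24 h. Compound was added at 0.1, 1 and 10 µM for 24 h, then medium was replaced and cells grown a further 14 days. Colonies were fixed with 4% paraformaldehyde, stained with 0.5% methylene blue in PBS for 30 min, rinsed and photographed.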

[10] = Cytotoxicity against human U87MG cells assessed as growth inhibition after 72 hrs by MTT assay; format: functional, cell-based, U-87MG ATCC; details: U-87 MG
How it was run: (§2)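 Cells in RPMI 1640 (PC-3, A549, MDA-MB-231) or DMEM (U87MG, MCF-7) with 10% FBS, passages 4-10, were seeded at 3000-5000 per well and left 24 h. Compounds in DMSO/medium were added for 72 h; DMSO served as control. MTT (5 mg/mL) was added for 4 h and formazan dissolved in DMSO. Absorbance was read at 570 nm minus 630 nm. % inhibition was taken versus DMSO, with IC50 by probit; mean ± SD of three experiments in triplicate.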

A549 [11] = experiment: Induction of apoptosis in human A549 cells assessed as condensation of nuclei at 0.5 to 2 uM after 48 hrs by Hoechst […] staining based fluorescence microscopy; format: functional, cell-based
How it was run: (§3)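 Cells at 25×10^4 per well were allowed to adhere 24 h, then treated with 0.5, 1 and 2 µM compound for 48 h at 37 °C. After a PBS wash they were stained with Hoechst […] (5 µg/mL) for 30 min at room temperature and washed twice. Nuclear morphology was viewed by fluorescence microscopy (ex 350/em 460 nm).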

A549 [12] = experiment: Induction of apoptosis in human A549 cells assessed as viable cells at 1 uM after 24 hrs by Annexin V-FITC/PI dual staining based flow cytometry (reference value: 85%); format: functional; details: A549, 24 h, read-out: Activity
A549 (human) = experiment: Induction of apoptosis in human A549 cells assessed as early apoptotic cells at 2 uM after 24 hrs by Annexin V-FITC/PI dual staining based flow cytometry (reference value: 0.3%)
MDA-MB-231 [13] = experiment: Induction of apoptosis in human MDA-MB-231 cells assessed as viable cells at 0.5 uM after 24 hrs by Annexin V-FITC/PI dual staining based flow cytometry (reference value: 91%); format: functional; details: MDA-MB-231, 24 h, read-out: Activity
A549 [14] = experiment: Cell cycle arrest in human A549 cells assessed as accumulation at G2/M phase after 24 to 48 hrs by propidium iodide staining based flow cytometry; format: functional; how it was run: as §1
MDA-MB-231 [15] = experiment: Cell cycle arrest in human MDA-MB-231 cells assessed as accumulation at S phase at 0.5 uM after 24 to 48 hrs by propidium iodide staining based flow cytometry (reference value: 4.6%); format: functional; how it was run: as §1
MDA-MB-231 [16] = experiment: Induction of apoptosis in human MDA-MB-231 cells assessed as condensation of nuclei at 0.5 to 2 uM after 48 hrs by Hoechst […] staining based fluorescence microscopy; format: functional, cell-based; how it was run: as §3
MDA-MB-231 [17] = experiment: Induction of apoptosis in human MDA-MB-231 cells after 24 hrs by Annexin V-FITC/PI dual staining based flow cytometry; format: functional, cell-based
MCF7 = experiment: Cytotoxicity against human MCF7 cells assessed as growth inhibition after 72 hrs by MTT assay; format: functional, cell-based; details: MCF7, 72 h; how it was run: as §2
A549 [18] = experiment: Induction of reactive oxygen species generation in human A549 cells at 0.5 to 2 uM after 48 hrs by carboxy-DCFDA staining based spectrofluorometry relative to control; format: functional
MDA-MB-231 [19] = experiment: Cell cycle arrest in human MDA-MB-231 cells assessed as accumulation at S phase at 2 uM after 24 to 48 hrs by propidium iodide staining based flow cytometry (reference value: 4.6%); format: functional; how it was run: as §1
MDA-MB-231 [20] = experiment: Cell cycle arrest in human MDA-MB-231 cells assessed as accumulation at S phase at 1 uM after 24 to 48 hrs by propidium iodide staining based flow cytometry (reference value: 4.6%); format: functional; how it was run: as §1
MDA-MB-231 [21] = experiment: Induction of apoptosis in human MDA-MB-231 cells assessed as viable cells at 1 uM after 24 hrs by Annexin V-FITC/PI dual staining based flow cytometry (reference value: 91%); format: functional; details: MDA-MB-231, 24 h, read-out: Activity
MDA-MB-231 [22] = experiment: Induction of apoptosis in human MDA-MB-231 cells assessed as necrotic cells at 2 uM after 24 hrs by Annexin V-FITC/PI dual staining based flow cytometry (reference value: 1.9%); format: functional
MDA-MB-231 [23] = experiment: Induction of apoptosis in human MDA-MB-231 cells assessed as late apoptotic cells at 1 uM after 24 hrs by Annexin V-FITC/PI dual staining based flow cytometry (reference value: 6.2%); format: functional
[24] = Cytotoxicity against human PC3 cells assessed as growth inhibition after 72 hrs by MTT assay; format: functional, cell-based; details: PC-3, 72 h; how it was run: as §2
MDA-MB-231 [25] = experiment: Cytotoxicity against human MDA-MB-231 cells assessed as growth inhibition after 72 hrs by MTT assay; format: functional, cell-based; details: MDA-MB-231, 72 h; how it was run: as §2

Compound: O=C1c2ccccc2Nc2ccccc2N1Cc1cn(Cc2ccccc2)nn1
- viability at 0.5 µM (A549 [1]): 75%
- Activity (MDA-MB-231 [2]): 16.8%
- Activity (MDA-MB-231 (human)): 15.4%
- Activity (A549 [3]): 3.8%
- Activity (A549 [4]): 1.9%
- Activity (A549 [5]): 13.8%
- Activity (A549 [6]): 34.7%
- Activity (A549 [7]): 12.7%
- Activity (A549 [8]): 10.7%
- inhibition (A549 [9]): Dose-dependent effect
- IC50 [10]: 6.97 µM
- Activity (A549 [11]): Active
- viability at 1 µM (A549 [12]): 72%
- Activity (A549 (human)): 19.3%
- viability at 0.5 µM (MDA-MB-231 [13]): 70%
- Activity (A549 [14]): Dose-dependent effect
- Activity (MDA-MB-231 [15]): 1.2%
- Activity (MDA-MB-231 [16]): Active
- Activity (MDA-MB-231 [17]): Dose-dependent effect
- IC50 (MCF7): 7.29 µM
- fold change (FC) (A549 [18]): 1.8
- Activity (MDA-MB-231 [19]): 5.5%
- Activity (MDA-MB-231 [20]): 6.7%
- viability at 1 µM (MDA-MB-231 [21]): 73%
- Activity (MDA-MB-231 [22]): 2.5%
- Activity (MDA-MB-231 [23]): 11.5%
- IC50 [24]: 4.21 µM
- IC50 (MDA-MB-231 [25]): 0.73 µM
